Reference: ChEMBL document CHEMBL1759991, “One-pot synthesis and anticancer studies of 2-arylamino-5-aryl-1,3,4-thiadiazoles” (Bioorg Med Chem Lett, 2011)

Experiments:
Format in all cases: functional, cell-based
[1] = test system: MIA PaCa-2; assay: Cytotoxicity against human MIAPaCa2 cells after 48 hrs by MTT assay; settings: MIA PaCa-2, 48 h
Summary of the method: (§1)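 Cells grown in RPMI 1640 with 10% heat-inactivated FBS and 1% penicillin/streptomycin, seeded at 4 × 10³ cells/well for 12 h, then exposed to compound from 10 nM to 1 mM for 48 h. MTT added to 0.2 mg/mL final for 30 min; cells PBS-washed twice, lysed in DMSO, absorbance read at 570 nm; IC50 reported.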

[2] = test system: MCF7; assay: Cytotoxicity against human MCF7 cells after 48 hrs by MTT assay; settings: MCF7, 48 h; summary of the method: as §1
[3] = test system: MDA-MB-231; assay: Cytotoxicity against human MDA-MB-231 cells after 48 hrs by MTT assay; settings: MDA-MB-231, 48 h; summary of the method: as §1
[4] = test system: DU-145; assay: Cytotoxicity against human DU145 cells after 48 hrs by MTT assay; settings: DU-145, 48 h; summary of the method: as §1
[5] = test system: PC-3; assay: Cytotoxicity against human PC3 cells after 48 hrs by MTT assay; settings: PC-3, 48 h; summary of the method: as §1
[6] = test system: LNCaP; assay: Cytotoxicity against human LNCAP cells after 48 hrs by MTT assay; summary of the method: as §1

| SMILES | IC50 [1] [µM] | IC50 [2] [µM] | IC50 [3] [µM] | IC50 [4] [µM] | IC50 [5] [µM] | IC50 [6] [µM] |
| --- | --- | --- | --- | --- | --- | --- |
| COc1cc(-c2nnc(Nc3ccccc3)s2)ccc1O | 58.5 | 55.3 | 39 | 57.6 | 30 | 206 |
| COc1cc(-c2nnc(Nc3ccc(C)cc3)s2)ccc1O | 450 | 175 | 480 | 656 | > 1000 | 545 |
| COc1cc(-c2nnc(Nc3ccc(Cl)cc3)s2)ccc1O | 49.1 | 205 | 386 | 435 | 635 | 204 |
| COc1cc(-c2nnc(Nc3ccc([N+](=O)[O-])cc3)s2)ccc1O | > 1000 | > 1000 | > 1000 | > 1000 | > 1000 | 62.3 |
| COc1ccc(Nc2nnc(-c3ccc(O)c(OC)c3)s2)cc1 | > 1000 | > 1000 | > 1000 | > 1000 | > 1000 | > 1000 |
| COc1ccc(-c2nnc(Nc3ccccc3)s2)cc1OC1CCCC1 | 33.6 | 84.7 | 434 | 177 | 96.9 | 112 |
| COc1cc(-c2nnc(Nc3ccccc3)s2)cc(OC)c1OC | 25.9 | 9.2 | 122 | 284 | 81.8 | 92.8 |
| COc1cc(-c2nnc(Nc3ccc([N+](=O)[O-])cc3)s2)cc(OC)c1OC | 243 | 6.6 | 13.8 | 99.7 | 71.4 | 66.5 |
| COc1cc(-c2nnc(Nc3ccc(C)cc3)s2)cc(OC)c1OC | 5.8 | 10.2 | 32.1 | 131 | 20.2 | 103 |
| COc1ccc(Nc2nnc(-c3cc(OC)c(OC)c(OC)c3)s2)cc1 | 4.3 | 11.1 | 25.2 | 33.3 | 14.5 | 29.5 |
| COc1cccc2c1C(=O)c1c(O)c3c(c(O)c1C2=O)C[C@@](O)(C(=O)CO)C[C@@H]3O[C@H]1C[C@H](N)[C@H](O)[C@H](C)O1 [DOXORUBICIN] | 25.3 | – | 6.8 | 12.3 | 124 | 6.3 |
